These results are taken from paper PMC10847618 (Heliyon, 2024).

The subject of data set [1] is P. falciparum CQ^S-3D7. Put plainly: Growth inhibition assay. It is filed as cell-based, Plasmodium falciparum. The note with it: for inhibition at 10 µM: 3D7, 10 μM; for IC50: one intra-erythrocytic cycle.
The target in another data set is rPfCDPK1 (Plasmodium falciparum, UniProt P62344). Put plainly: In vitro kinase assay. Type of data set: biochemical. In outline: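 100 ng 6xHis-CDPK1 per reaction in 100 mM Tris-Cl pH 7.4, 50 mM MgCl2, 2.5 mM DTT, 2.5 mM MnCl2, with or without Ca2+ (2.5 mM EGTA). Dephosphorylated bovine casein substrate. Enzyme pre-incubated with test compound (1 or 5 µM) for 20 min at RT. ATP-started reaction run 1 h at 30 °C. ADP formation read by ADP-Glo luminescence.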

Data set [2] has as its system mammalian kinome (HepG2 lysate). The experiment in a line: In vitro kinase assay with HepG2 lysate. Type of data set: biochemical, human. The note with it: HepG2 cytosolic fraction; 1 and 5 μM. Put shortly: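 HepG2 cells (10^7) were lysed for 1 h at 4 °C in 20 mM Tris (pH 7.7), 0.5 % NP-40, 200 mM NaCl, 50 mM NaF, 0.2 mM orthovanadate, protease inhibitors and 0.1 % 2-mercaptoethanol. The lysate was spun at 13,000 rpm for 10 min. Kinase activity of the supernatant was measured by ADP-Glo luminescence with test compound at 1 and 5 μM.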

For data set [3], the target named is recombinant 6xHis-CDPK1 protein (rPfCDPK1) (Plasmodium falciparum, UniProt P62344). The experiment in a line: Microscale thermophoresis. Type of data set: binding. Put shortly:
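Recombinant 6xHis-PfCDPK1 (10 μM) in HEPES-NaCl (pH 7.5) with 0.05 % Tween-20 was labelled with 30 μM cysteine-reactive red maleimide dye for 30 min at RT in the dark. It was then column-purified, keeping fractions below 1000 fluorescence counts. Test compound was serially titrated (4.8 nM–80 μM or 2.4 nM–40 μM) against constant labelled protein and premixed 10 min at RT in the dark. MST was run at RT, 20 % LED and 40 % MST power.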

Another data set has as its system HepG2 cells. Put plainly: MTT cytotoxicity assay. It is filed as cell-based, human. The note with it: HepG2; 2–500 μM. Put shortly: (§1)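 Cells were seeded in DMEM with 10 % FBS (HEK293 2 × 10^4 per well; HepG2 10^4 per well) and incubated overnight at 37 °C in 5 % CO2. Test compound was added at 2.5–600 μM (HEK293) or 2–500 μM (HepG2) for 24 h at 37 °C, with untreated cells as control. MTT was added (stock 5 mg/mL in PBS), formazan was dissolved in DMSO, and absorbance read at 570 nm. Run in triplicate.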

Data set [4] can be described thus: MTT cytotoxicity assay. Type of data set: cell-based, human. Particulars: human, HepG2 cells. In outline:
as §1

A further data set deals with HEK293 cells. The experiment in a line: MTT cytotoxicity assay. Type of data set: cell-based, human. Particulars: HEK293; 2.5–600 μM. In outline:
as §1

Data set [5] in a line: MTT cytotoxicity assay. It is filed as cell-based, human. The note with it: human, HEK293 cells. Put shortly:
as §1

For a further data set, the system named is CQ^S-3D7 P. falciparum. The experiment in a line: Growth progression analysis / blood stage-specific effect. Type of data set: cell-based, Plasmodium falciparum.
The next data set relates to human RBCs. Put plainly: Hemolytic activity. Particulars: 1.5–800 μM. Type of data set: cell-based. In outline: (§2)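 Washed human RBCs (10 %, v/v) were resuspended in PBS (pH 7.4) and incubated with test compound at 1.5–800 μM for 1 h at 37 °C. After centrifugation, supernatant absorbance was read at 415 nm. RBCs treated with 1 % (v/v) Triton X-100 were the positive control. Run in triplicate.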

A short description of another data set: Hemolytic activity. Type of data set: cell-based, human. Particulars: human, red blood cell suspension (10 %, v/v), pH 7.4. In outline:
as §2

Data set [6] concerns hemozoin in synchronized ring-stage parasites. The experiment in a line: Hemozoin assay. Particulars: 10 μM; 30 h. It is filed as cell-based, Plasmodium falciparum. In outline: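 P. falciparum cultures were synchronized at ring stage, held at 6 % parasitemia, and treated with test compound for 30 h in triplicate. Cells were then treated with 2.5 % SDS in 0.1 M sodium bicarbonate (pH 8.8) for 10 min at RT and centrifuged. The pellet was resuspended in 5 % SDS/50 mM NaOH for 30 min. Monomeric heme was read as A405 minus A750.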

Another data set has as its system P. falciparum CQ^R-RKL-9. Put plainly: Growth inhibition assay. Type of data set: cell-based, Plasmodium falciparum.
A further data set relates to PfCDPK1. Particulars: cited from earlier work.
Data set [7] deals with P. falciparum CQ^S-3D7. Particulars: stated IC50 of the standard drug, used as positive control; ref not given; cited from earlier work.
Setting [8] is: Plasmodium falciparum, CQ^S-3D7.
Where [9] appears, read: Plasmodium falciparum, 3D7, CQ^S-3D7.

Molecules are shown by their SMILES. Where “and” joins values, the source holds several entries; their conditions need not be identical. Equal values may be shown once. Entries after “also recorded” stand apart in the source; their conditions may differ. Read-outs that look alike come from different tables or passages of the source.

Chain of rPfCDPK1 (P62344 whole entry): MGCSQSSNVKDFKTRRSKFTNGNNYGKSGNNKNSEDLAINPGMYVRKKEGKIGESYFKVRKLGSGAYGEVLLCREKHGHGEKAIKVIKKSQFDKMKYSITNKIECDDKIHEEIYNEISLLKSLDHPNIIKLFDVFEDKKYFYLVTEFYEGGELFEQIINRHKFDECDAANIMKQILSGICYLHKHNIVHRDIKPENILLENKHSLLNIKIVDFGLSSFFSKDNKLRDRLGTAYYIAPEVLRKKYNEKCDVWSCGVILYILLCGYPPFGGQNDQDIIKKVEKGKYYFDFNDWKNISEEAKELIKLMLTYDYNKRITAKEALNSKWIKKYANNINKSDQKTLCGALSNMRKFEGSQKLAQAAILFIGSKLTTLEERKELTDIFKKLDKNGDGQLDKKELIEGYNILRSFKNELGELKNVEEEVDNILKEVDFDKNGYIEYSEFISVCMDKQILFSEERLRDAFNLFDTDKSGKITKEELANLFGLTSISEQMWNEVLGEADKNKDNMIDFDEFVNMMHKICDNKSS
Chain of recombinant 6xHis-CDPK1 protein (rPfCDPK1) (P62344 whole entry): as above

In the data set with P. falciparum CQ^S-3D7 [1] (setting [8]), `O=C(/C=C/c1cn(Cc2cn(-c3ccnc4cc(Cl)ccc34)nn2)c2ccccc12)c1cccc(Br)c1` [7f, (E)-1-(3-bromophenyl)-3-(1-((1-(7-chloroquinolin-4-yl)-1H-1,2,3-triazol-4-yl)methyl)-1H-indol-3-yl)prop-2-en-1-one] had an inhibition at 10 µM of over 50%.
Still for that read-out and setting: for `O=C(/C=C/c1cn(Cc2cn(-c3ccnc4cc(Cl)ccc34)nn2)c2ccccc12)c1ccccc1Cl` [7h, (E)-1-(2-chlorophenyl)-3-(1-((1-(7-chloroquinolin-4-yl)-1H-1,2,3-triazol-4-yl)methyl)-1H-indol-3-yl)prop-2-en-1-one] the value was over 50%.
`COc1ccccc1C(=O)/C=C/c1cn(Cc2cn(-c3ccnc4cc(Cl)ccc34)nn2)c2ccccc12` [7l, (E)-3-(1-((1-(7-chloroquinolin-4-yl)-1H-1,2,3-triazol-4-yl)methyl)-1H-indol-3-yl)-1-(2-methoxyphenyl)prop-2-en-1-one]: the “PI of PfCDPK1 (inhibition of phosphorylation activity)” value at rPfCDPK1 (1 μM) came to 71.9%. For the same compound, in data set [2], the “inhibition of host kinase activity in words” value is given as “no inhibition of the host kinase activity”. In the data set on P. falciparum CQ^S-3D7 [1] (setting [9]), this compound came in with an IC50 of 2400 nM. Besides, the Kd in data set [3] amounted to 17300 nM.
`COc1ccc(C(=O)/C=C/c2cn(Cc3cn(-c4ccnc5cc(Cl)ccc45)nn3)c3ccccc23)cc1` [7n, (E)-3-(1-((1-(7-chloroquinolin-4-yl)-1H-1,2,3-triazol-4-yl)methyl)-1H-indol-3-yl)-1-(4-methoxyphenyl)prop-2-en-1-one] showed an inhibition at 10 µM in the data set on P. falciparum CQ^S-3D7 [1] (setting [8]) of over 50%.
Same read-out and setting: in the case of `O=C(/C=C/c1cn(Cc2cn(-c3ccnc4cc(Cl)ccc34)nn2)c2ccccc12)c1cccs1` [7p, (E)-3-(1-((1-(7-chloroquinolin-4-yl)-1H-1,2,3-triazol-4-yl)methyl)-1H-indol-3-yl)-1-(thiophen-2-yl)prop-2-en-1-one] it was over 50%.
With `Cc1ccccc1C(=O)/C=C/c1cn(Cc2cn(-c3ccnc4cc(Cl)ccc34)nn2)c2ccccc12` [7r, (E)-3-(1-((1-(7-chloroquinolin-4-yl)-1H-1,2,3-triazol-4-yl)methyl)-1H-indol-3-yl)-1-o-tolylprop-2-en-1-one], the cytotoxicity in words result in the data set with HepG2 cells and with HEK293 cells was “non-cytotoxic” throughout. Also, the viability at 24 h, 100 µM in the data set “MTT cytotoxicity assay [4]” and in the data set “MTT cytotoxicity assay [5]” was over 90% each time. The inhibition at 1 µM at rPfCDPK1 (read-out: PI of PfCDPK1 (inhibition of phosphorylation activity), 1 μM) stood at 45.5%. In addition, the inhibition at 5 µM on rPfCDPK1 (read-out: PI of PfCDPK1 (inhibition of phosphorylation activity), 5 μM) came out at 43.8%. Moreover, the “inhibition of host kinase activity in words” value in [2] is listed as “no inhibition of the host kinase activity; also recorded: no inhibitory effect on the human kinome; also recorded: no inhibitory effect on the human kinases”. The IC50 came out at 1800 nM in the data set with P. falciparum CQ^S-3D7 [1] (CQ^S-3D7); 3500 nM in the data set on P. falciparum CQ^S-3D7 [1] (setting [9]); 2700 nM with P. falciparum CQ^R-RKL-9 (CQ^R-RKL-9, one intra-erythrocytic cycle). The inhibition at 10 µM in the data set with P. falciparum CQ^S-3D7 [1] (setting [8]) is over 50%. Besides, in the data set on CQ^S-3D7 P. falciparum, the “intra-erythrocytic progression: stage affected” value is on record as “effective against the mature stages of the parasite”. Besides, in the data set with CQ^S-3D7 P. falciparum (ring stage treated at IC50 concentration, 40 and 56 h post-treatment), the “growth progression, morphology” value is “stuck at the trophozoite stage with altered morphology”. Moreover, in the data set on human RBCs, the “hemolytic activity in words” value is “no significant lysis; also recorded: no apparent hemolytic activity”. Moreover, the hemolysis at 1 h, 50 µM in “Hemolytic activity” was determined as 2.3%. The compound also had a hemolysis at 1 h, 800 µM in the data set “Hemolytic activity” of 5.9%. Besides, in [6], the “free monomeric heme (control-free heme)” value was 48.8% and 48%. The “Resistance Index (RI)” value in the data set on P. falciparum CQ^R-RKL-9 (IC50 CQ^R-RKL-9/CQ^S-3D7) amounted to 1.49. In data set [3], the Kd worked out at 7200 nM.
Take `CCCCCC(=O)NCCc1c[nH]c2ccccc12` [A, N-[2-(1H-indol-3-yl)ethyl]hexanamide]: the “PfCDPK1 inhibition potency in words” value in the data set with PfCDPK1 is given as “sub-micromolar potency”.
On to `CCN(CC)CCCC(C)Nc1ccnc2cc(Cl)ccc12` (stereo not drawn) [CQ, chloroquine], for which the concentration for half-maximal inhibition (IC50) in the data set on P. falciparum CQ^S-3D7 [7] was 25 nM.
As for `O=Cc1cn(Cc2cn(-c3ccnc4cc(Cl)ccc34)nn2)c2ccccc12` [compound 9, 1-((1-(7-chloroquinolin-4-yl)-1H-1,2,3-triazol-4-yl)methyl)-1H-indole-3-carbaldehyde], the “growth inhibition in words” value in the data set with P. falciparum CQ^S-3D7 [1] (at the tested concentration, CQ^S 3D7) is “poor inhibition; also recorded: not a good inhibitor”.
